Data set [1] can be described thus: Cytotoxicity against mouse J774A1 cells assessed as cell viability at 100 uM after 48 hrs by MTT assay. It counts as functional. Conditions: J774.A1, 48 h, read-out: Activity. An outline of the steps:
(§1)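 J774 A.1 cells were grown in DMEM and HepG2 in MEM, each with 10% FBS, penicillin, streptomycin and 2 mM L-glutamine, at 37 °C in 5% CO2. Seeded at 1-5·10^4 cells/well with half-log diluted compounds, 1% DMSO final, for 48 h. MTT was added to 0.5 mg/mL final for 3-4 h, solubilized in 50% DMSO/50% EtOH, and read at 570 nm. Background came from Triton X-100 lysed wells, and viability was taken relative to untreated controls.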

Data set [2] in a line: Cytotoxicity against human HepG2 cells assessed as cell viability at 100 uM after 48 hrs by MTT assay. It counts as cell-based. Conditions: read-out: Activity. An outline of the steps: as §1
(Tetrazolium dyes change colour on reduction, which living cells bring about.)

For data set [3], the target named is Matrix metalloproteinase-9 (Homo sapiens, UniProt P14780). The data set can be described thus: Inhibition of MMP9 catalytic domain (unknown origin) using Mca-Pro-Leu-Gly-Leu-Dpa-Ala-Arg-NH2 as substrate incubated for 30 mins prior to substrate addition measured after 2 to 4 hrs by fluorometric assay. In short, it runs like this:
(§2)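 Catalytic domains of MMP-8, MMP-9 or MMP-14 were preincubated 30 min at 25 °C with inhibitor (six concentrations, 0.1 nM–100 μM) in 50 mM Tris-HCl pH 7.5, 200 mM NaCl, 1 mM CaCl2, 1 μM ZnCl2, 0.05% Brij-35, 1% DMSO. Substrate was added to 2.5 μM final for 2–4 h at 37 °C, then acetic acid stop. Fluorescence read at 340/405 nm, in triplicate; IC50 fitted from percent inhibition.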

In data set [4] the target is 72 kDa type IV collagenase (Homo sapiens, UniProt P08253). The data set is described as follows: Inhibition of APMA-activated recombinant human MMP2 using Mca-Pro-Leu-Gly-Leu-Dpa-Ala-Arg-NH2 as substrate incubated for 30 mins prior to substrate addition measured after 2 to 4 hrs by fluorometric assay. An outline of the steps:
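Human pro-MMP-2 was activated with 2 mM APMA for 1 h at 37 °C. Enzyme and inhibitor (six concentrations, 0.1 nM–100 μM) were preincubated 30 min at 25 °C in Tris-HCl pH 7.5 buffer with NaCl, CaCl2, ZnCl2, Brij-35 and 1% DMSO. Substrate was added to 2.5 μM final, run 2–4 h at 37 °C, and stopped with 3% acetic acid. Fluorescence read at ex 340/em 405 nm, in triplicate; IC50 from percent inhibition versus no-inhibitor controls.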

The target in data set [5] is Neutrophil collagenase (Homo sapiens, UniProt P22894). The data set is described as follows: Inhibition of MMP8 catalytic domain (unknown origin) using Mca-Pro-Leu-Gly-Leu-Dpa-Ala-Arg-NH2 as substrate incubated for 30 mins prior to substrate addition measured after 2 to 4 hrs by fluorometric assay. An outline of the steps:
as §2

In data set [6] the target is Matrix metalloproteinase-14 (Homo sapiens, UniProt P50281). The data set can be described thus: Inhibition of MMP14 catalytic domain (unknown origin) using Mca-Pro-Leu-Gly-Leu-Dpa-Ala-Arg-NH2 as substrate incubated for 30 mins prior to substrate addition measured after 2 to 4 hrs by fluorometric assay. In short, it runs like this:
as §2

The subject of data set [7] is Hydroxyapatite. The data set is described as follows: Binding affinity to bone mineral hydroxyapatite assessed as adsorbed level at 100 uM after 2 hrs by UV-spectrophotometric analysis. In short, it runs like this: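 Duplicate 5 ml aliquots of 100 μM bisphosphonic acid in 50 mM Tris-HCl pH 7.5, stirred with 4 mg hydroxyapatite at 37 °C for 2 h. After centrifugation (10 min, 8000 rpm) and 0.22 μm filtration, supernatant absorbance was quantified against calibration lines.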

pIC50: −log10 of the molar value.

Chain of 72 kDa type IV collagenase (P08253 whole entry): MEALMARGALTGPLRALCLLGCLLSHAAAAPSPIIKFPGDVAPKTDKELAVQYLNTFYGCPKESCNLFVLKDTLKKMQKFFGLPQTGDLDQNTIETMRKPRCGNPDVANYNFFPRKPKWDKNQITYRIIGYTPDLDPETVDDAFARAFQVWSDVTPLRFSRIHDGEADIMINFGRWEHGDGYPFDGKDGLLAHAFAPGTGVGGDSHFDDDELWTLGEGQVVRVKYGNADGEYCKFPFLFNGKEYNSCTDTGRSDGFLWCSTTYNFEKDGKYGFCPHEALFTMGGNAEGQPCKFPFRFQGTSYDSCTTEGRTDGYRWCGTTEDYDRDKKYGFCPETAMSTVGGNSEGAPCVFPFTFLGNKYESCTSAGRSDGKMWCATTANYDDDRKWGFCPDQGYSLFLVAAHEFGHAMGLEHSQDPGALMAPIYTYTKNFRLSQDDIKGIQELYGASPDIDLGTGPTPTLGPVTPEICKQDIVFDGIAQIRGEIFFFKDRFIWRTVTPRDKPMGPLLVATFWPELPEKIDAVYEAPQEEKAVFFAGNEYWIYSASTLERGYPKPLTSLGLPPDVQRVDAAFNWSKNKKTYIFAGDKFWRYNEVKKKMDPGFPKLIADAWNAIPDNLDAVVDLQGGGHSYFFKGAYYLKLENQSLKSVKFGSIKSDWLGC
Chain of Neutrophil collagenase (P22894 whole entry, the tested form may be a part): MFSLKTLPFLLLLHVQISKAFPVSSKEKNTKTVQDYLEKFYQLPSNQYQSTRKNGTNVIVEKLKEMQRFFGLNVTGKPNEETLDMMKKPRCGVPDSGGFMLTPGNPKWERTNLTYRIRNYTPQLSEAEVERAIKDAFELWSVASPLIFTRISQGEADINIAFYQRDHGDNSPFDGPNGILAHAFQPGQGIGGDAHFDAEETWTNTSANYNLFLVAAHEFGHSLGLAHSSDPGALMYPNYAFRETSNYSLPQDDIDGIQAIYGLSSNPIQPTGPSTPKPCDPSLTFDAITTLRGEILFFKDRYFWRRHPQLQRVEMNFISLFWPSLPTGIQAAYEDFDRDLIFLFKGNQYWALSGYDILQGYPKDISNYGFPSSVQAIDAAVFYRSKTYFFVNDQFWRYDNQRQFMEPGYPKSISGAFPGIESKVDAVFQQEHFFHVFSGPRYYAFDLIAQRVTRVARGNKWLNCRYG
Chain of Matrix metalloproteinase-9 (P14780 whole entry, the tested form may be a part): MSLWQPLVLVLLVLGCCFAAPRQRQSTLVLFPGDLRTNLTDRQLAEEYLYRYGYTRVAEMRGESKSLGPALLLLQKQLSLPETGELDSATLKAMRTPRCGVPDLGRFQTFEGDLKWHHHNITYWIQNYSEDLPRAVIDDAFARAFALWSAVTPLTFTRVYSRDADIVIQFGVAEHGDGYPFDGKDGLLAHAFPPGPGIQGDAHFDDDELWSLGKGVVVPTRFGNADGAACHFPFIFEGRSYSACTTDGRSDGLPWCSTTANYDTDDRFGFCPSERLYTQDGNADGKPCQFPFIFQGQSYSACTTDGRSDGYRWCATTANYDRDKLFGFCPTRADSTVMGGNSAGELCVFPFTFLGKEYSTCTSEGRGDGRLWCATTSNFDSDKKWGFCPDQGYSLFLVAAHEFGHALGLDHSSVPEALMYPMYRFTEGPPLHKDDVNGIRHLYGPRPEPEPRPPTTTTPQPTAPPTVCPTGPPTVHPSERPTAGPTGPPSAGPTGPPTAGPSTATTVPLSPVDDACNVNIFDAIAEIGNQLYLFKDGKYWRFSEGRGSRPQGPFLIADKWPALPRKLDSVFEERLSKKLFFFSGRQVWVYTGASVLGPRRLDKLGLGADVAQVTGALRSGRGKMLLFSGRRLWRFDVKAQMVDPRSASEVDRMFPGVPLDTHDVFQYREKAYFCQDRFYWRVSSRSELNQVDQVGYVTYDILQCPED

Consider `O=P(O)(O)C(Nc1cccc(-c2ccccc2)c1)P(=O)(O)O`, for which, in data set [1], the viability at 100 µM came to 49%. Further, the viability at 48 h, 100 µM in data set [2] was 102%. Also, the negative-log IC50 (pIC50) (in general, −log10 of the IC50, conventionally taken in molar units) in data set [3] is less than 4.00; in data set [4], less than 4.00; in data set [5], 4.28; in data set [6], 4.40. Further, the Activity in data set [7] worked out at 66.4%.

With `O=P(O)(O)C(Nc1ccc(-c2ccccc2)cc1)P(=O)(O)O`, the viability at 100 µM in data set [1] stood at 36%. In addition, in data set [2], the viability at 48 h, 100 µM turned out to be 88%. Also, the pIC50 in data set [3] is less than 4.00; in data set [4], less than 4.00; in data set [5], 4.52; in data set [6], 4.47. Besides, the Activity in data set [7] is 60%.

On to `O=P(O)(O)C(Nc1ccc(Oc2ccccc2)cc1)P(=O)(O)O`, for which the viability at 100 µM in data set [1] is 44%. Also, the viability at 48 h, 100 µM in data set [2] was found to be 105%. In addition, the negative logarithm of the IC50 (pIC50) is less than 4.00 in data set [3], 5.55 in data set [4], 4.36 in data set [5] and 4.37 in data set [6]. The Activity in data set [7] came out at 66.2%.

Regarding `O=[N+]([O-])c1cc(NC(P(=O)(O)O)P(=O)(O)O)ccc1F`, the viability at 100 µM in data set [1] amounted to 69%. Also, in data set [2], the viability at 48 h, 100 µM amounted to 69%. Besides, the pIC50 in data set [3] is less than 4.00; in data set [4], 4.60; in data set [5], less than 4.00; in data set [6], less than 4.00. For the same compound, in data set [7], the Activity amounted to 66.2%.

In the case of `O=P(O)(O)C(Nc1cccc2ccccc12)P(=O)(O)O`, the viability at 100 µM in data set [1] was determined as 33%. Besides, in data set [2], the viability at 48 h, 100 µM stood at 98%. The negative-log IC50 (pIC50) in data set [3] was 5.22; in data set [4], 5.19; in data set [5] it was 4.21; in data set [6] it was 4.16. For the same compound, the Activity in data set [7] turned out to be 51.6%.

As to `Cc1ccc(NC(P(=O)(O)O)P(=O)(O)O)cc1` [(P-TOLYLAMINO)METHYLENEDIPHOSPHONIC ACID], in data set [1], the viability at 100 µM turned out to be 83%. In addition, the viability at 48 h, 100 µM in data set [2] turned out to be 104%. In addition, the negative logarithm of the IC50 (pIC50) in data set [3] was less than 4.00; in data set [4], less than 4.00; in data set [5], 4.44; in data set [6], less than 4.00. Moreover, the Activity in data set [7] was 23.9%.

For the compound `O=P(O)(O)C(Nc1ccc(Cl)cc1)P(=O)(O)O` [(4-CHLOROPHENYLAMINO)METHYLENEDIPHOSPHONIC ACID], in data set [1], the viability at 100 µM is 86%. The viability at 48 h, 100 µM in data set [2] was found to be 97%. The pIC50 in data set [3], in data set [4], in data set [5] and in data set [6] was less than 4.00 in each case. For the same compound, in data set [7], the Activity was found to be 64.2%.

On to `O=P(O)(O)C(Nc1ccc(F)cc1)P(=O)(O)O`, for which the viability at 100 µM in data set [1] was determined as 80.4%. The viability at 48 h, 100 µM in data set [2] was determined as 94%. Moreover, the negative logarithm of the IC50 (pIC50) is less than 4.00 in data set [3], 4.55 in data set [4], less than 4.00 in data set [5] and less than 4.00 in data set [6]. In addition, in data set [7], the Activity was found to be 61.2%.

As for `O=P(O)(O)C(Nc1ccc(C(F)(F)F)cc1)P(=O)(O)O`, in data set [1], the viability at 100 µM was determined as 53%. Also, in data set [2], the viability at 48 h, 100 µM was determined as 100%. For the same compound, the negative logarithm of the IC50 (pIC50) in data set [3] was less than 4.00; in data set [4] it was 4.82; in data set [5] it was less than 4.00; in data set [6] it was less than 4.00. The Activity in data set [7] turned out to be 42.5%.

For `O=P(O)(O)C(Nc1cccc(Br)c1)P(=O)(O)O`, the viability at 100 µM in data set [1] was 72%. Moreover, in data set [2], the viability at 48 h, 100 µM is 67%. For the same compound, the pIC50 was less than 4.00 in data set [3], 4.43 in data set [4], less than 4.00 in data set [5] and less than 4.00 in data set [6]. The Activity in data set [7] is 70.1%.

In the case of `O=P(O)(O)C(O)(Cn1ccnc1)P(=O)(O)O` [ZOLEDRONIC ACID], the pIC50 in data set [3] was 4.28; in data set [4] it was 5.15; in data set [5], 4.75; in data set [6], 4.90.

Take `O=P(O)(O)C(Nc1ccc(O)cc1)P(=O)(O)O`: the viability at 100 µM in data set [1] turned out to be 19.5%. In data set [2], the viability at 48 h, 100 µM came to 101%. The pIC50 in data set [3] is less than 4.00; in data set [4], 5.18; in data set [5], less than 4.00; in data set [6] it was less than 4.00. Further, the Activity in data set [7] worked out at 88%.

For `O=P(O)(O)C(Nc1ccc(Br)cc1)P(=O)(O)O`, the viability at 100 µM in data set [1] is 81%. In data set [2], the viability at 48 h, 100 µM was found to be 94%. For the same compound, the pIC50 was 4.52 in data set [3], 5.22 in data set [4], 5.62 in data set [5] and 5.41 in data set [6]. Also, in data set [7], the Activity came out at 49%.

Turning to `O=[N+]([O-])c1ccc(NC(P(=O)(O)O)P(=O)(O)O)cc1`, in data set [1], the viability at 100 µM was found to be 76%. Moreover, in data set [2], the viability at 48 h, 100 µM was found to be 84%. The negative logarithm of the IC50 (pIC50) in data set [3] is 4.70; in data set [4], 4.70; in data set [5], 4.82; in data set [6] it was 4.59. In addition, in data set [7], the Activity turned out to be 76%.

With `O=P(O)(O)C(Nc1ccc(Cl)cc1Cl)P(=O)(O)O` [2,4-DICHLOROPHENYLAMINOMETHYLENEBISPHOSPHONIC ACID], the viability at 100 µM in data set [1] came out at 59%. For the same compound, in data set [2], the viability at 48 h, 100 µM amounted to 73%. The pIC50 in data set [3], in data set [4], in data set [5] and in data set [6] was less than 4.00 each time. Besides, the Activity in data set [7] came to 56.8%.

`N#Cc1ccc(NC(P(=O)(O)O)P(=O)(O)O)cc1`: in data set [1], the viability at 100 µM was 86%. Further, the viability at 48 h, 100 µM in data set [2] stood at 77%. Also, the negative logarithm of the IC50 (pIC50) in data set [3] was less than 4.00; in data set [4], 4.44; in data set [5], less than 4.00; in data set [6], less than 4.00. Moreover, in data set [7], the Activity stood at 76%.

In the case of `O=P(O)(O)C(Nc1ccccc1)P(=O)(O)O` [(PHENYLAMINO)METHYLENEDIPHOSPHONIC ACID], the viability at 100 µM in data set [1] was 68%. The viability at 48 h, 100 µM in data set [2] is 96%. In addition, the negative logarithm of the IC50 (pIC50) in data set [3], in data set [4], in data set [5] and in data set [6] was less than 4.00 each time. In data set [7], the Activity turned out to be 58%.

Regarding `O=P(O)(O)C(Sc1ccc(Cl)cc1)P(=O)(O)O` [TILUDRONIC ACID], the viability at 100 µM in data set [1] came out at 14%. Moreover, the viability at 48 h, 100 µM in data set [2] came to 61%. Moreover, the negative-log IC50 (pIC50) in data set [3] was less than 4.00; in data set [4], 5.14; in data set [5], 4.49; in data set [6], 4.52. In addition, in data set [7], the Activity was found to be 51.5%.

Consider `O=[N+]([O-])c1cccc(NC(P(=O)(O)O)P(=O)(O)O)c1` [(3-NITROPHENYLAMINO)METHYLENEDIPHOSPHONIC ACID], for which the viability at 100 µM in data set [1] amounted to 54%. For the same compound, in data set [2], the viability at 48 h, 100 µM was determined as 83%. For the same compound, the pIC50 in data set [3] is less than 4.00; in data set [4], 4.81; in data set [5] it was less than 4.00; in data set [6], less than 4.00. For the same compound, the Activity in data set [7] was 57.8%.

For the compound `O=P(O)(O)C(Nc1cccc(F)c1)P(=O)(O)O`, in data set [1], the viability at 100 µM came to 84%. Besides, in data set [2], the viability at 48 h, 100 µM was 70%. Also, the pIC50 in data set [3] is less than 4.00; in data set [4], 4.38; in data set [5], less than 4.00; in data set [6], less than 4.00. The Activity in data set [7] came to 63.6%.

In the case of `O=P(O)(O)C(Nc1ccc(Oc2ccc(Br)cc2)cc1)P(=O)(O)O`, in data set [1], the viability at 100 µM was 15.3%. In addition, the viability at 48 h, 100 µM in data set [2] turned out to be 90%. Besides, the pIC50 in data set [3] was 4.06; in data set [4], 5.55; in data set [5] it was 4.37; in data set [6], 4.31. For the same compound, the Activity in data set [7] was determined as 60.7%.

These data come from ChEMBL document CHEMBL2439950, “Arylamino methylene bisphosphonate derivatives as bone seeking matrix metalloproteinase inhibitors” (Bioorg Med Chem, 2013).
